Assay results gathered from unrelated publications.
Converted amounts (≈) assume the structure as drawn.
Organism: Escherichia coli
Effect on: microbial growth

| Compound | method | cells | strain | time | MIC |
| --- | --- | --- | --- | --- | --- |
| COC(=O)c1cc(-c2cccc(NC(=S)Nc3cccc(Cl)c3)c2)on1 | broth dilution |  | ATCC25922 |  | > 64 µg/mL |
| CC1(C)S[C@@H]2[C@H](NC(=O)[C@H](N)c3ccccc3)C(=O)N2[C@H]1C(=O)O | broth dilution | MDR |  | 16 h | 32 µg/mL (≈ 91.6 µM) |
| COC(=O)c1cc(-c2cccc(NC(=O)Nc3ccc(Cl)cc3Cl)c2)on1 | broth dilution |  | ATCC25922 |  | > 64 µg/mL |
| COc1cc(O)c2c(c1)/C=C/C[C@H](O)[C@H](O)C(=O)/C=C/C[C@H](C)OC2=O |  |  |  |  | > 500 µg/mL |
| C[n+]1c(/C=C/c2ccc(O)cc2)cc(/C=C2\Sc3ccccc3N2CCCN2CCOCC2)c2ccccc21.[I-] | broth dilution |  | ATCCBAA2469 |  | 8 µg/mL |
| COC(=O)c1cc(-c2cccc(NC(=O)Nc3c(C)cccc3C)c2)on1 | broth dilution |  | ATCC25922 |  | > 64 µg/mL |
| CSc1ccc(/C=C/c2cc(/C=C3\Sc4ccccc4N3CCCN3CCCC3)c3ccccc3[n+]2C)cc1.[I-] | broth dilution |  | ATCCBAA2469 |  | 32 µg/mL |
| C[C@H]1COc2c(N3CCN(C)CC3)c(F)cc3c(=O)c(C(=O)O)cn1c23 | broth dilution |  | ATCC25922 |  | 0.0156 µg/mL (≈ 0.0432 µM) |
| CC1(C)S[C@@H]2[C@H](NC(=O)[C@H](N)c3ccccc3)C(=O)N2[C@H]1C(=O)O | broth dilution |  | ATCCBAA2469 |  | > 64 µg/mL |
| C[C@H](CCC(=O)NCCCNCCCCNCCCN)[C@H]1CC[C@H]2[C@@H]3CC=C4C[C@@H](O)CC[C@]4(C)[C@H]3CC[C@]12C | broth dilution |  | MG1655 | 20 h | 64 µg/mL (≈ 115 µM) |
| CCCCCCC#Cc1cncc(-c2nnc(SCc3cc([N+](=O)[O-])cc([N+](=O)[O-])c3)n2C)c1 |  |  |  |  | ≥ 20 µg/mL |
| CN[C@H](CC(C)C)C(=O)N[C@H]1C(=O)N[C@@H](CC(N)=O)C(=O)N[C@H]2C(=O)N[C@H]3C(=O)N[C@H](C(=O)N[C@H](C(=O)O)c4cc(O)cc(O)c4-c4cc3ccc4O)[C@H](O)c3ccc(c(Cl)c3)Oc3cc2cc(c3O[C@@H]2O[C@H](CO)[C@@H](O)[C@H](O)[C@H]2O[C@H]2C[C@](C)(N)[C@H](O)[C@H](C)O2)Oc2ccc(cc2Cl)[C@H]1O | broth dilution |  | ATCCBAA2469 |  | > 64 µg/mL |
| COC(=O)c1cc(-c2cccc(NC(=O)Nc3cccc(C(F)(F)F)c3)c2)on1 | broth dilution |  | ATCC25922 |  | > 64 µg/mL |
| C[n+]1c(/C=C/c2c[nH]c3ccccc23)cc(/C=C2\Sc3ccccc3N2CCCN2CCOCC2)c2ccccc21.[I-] | broth dilution |  | ATCCBAA2469 |  | 64 µg/mL |
| COC(=O)c1cc(-c2cccc(NC(=O)Nc3ccc(C(F)(F)F)cc3)c2)on1 | broth dilution |  | ATCC25922 |  | > 64 µg/mL |
| Cc1cc(/C=C2\Sc3ccccc3N2CCCN2CCCCC2)c2ccccc2[n+]1C.[I-] | broth dilution |  | ATCCBAA2469 |  | 4 µg/mL |
| CN[C@@H]1[C@H](O)[C@H](NC)[C@H]2O[C@@]3(O)C(=O)C[C@@H](C)O[C@H]3O[C@@H]2[C@H]1O | broth dilution | K12 | K12 |  | 25 µg/mL (≈ 75.2 µM) |
| Fc1c(F)c(F)c(-c2c(F)c(F)c(F)c(F)c2F)c(F)c1F |  |  | ATCC25922 |  | > 250 µg/mL |
